Experimental data reported in ChEMBL document CHEMBL4831540, “Discovery of Aficamten (CK-274), a Next-Generation Cardiac Myosin Inhibitor for the Treatment of Hypertrophic Cardiomyopathy” (J Med Chem, 2021).
Values after ≈ are worked out from the molar mass of the structure shown.

Tests used:
[1] = Half life in Sprague-Dawley rat at 2 mg/kg, po; format: ADME, organism-based; conditions: in vivo
Method in brief: (§1)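 Multi-species PK study in male animals, n = 3 per group (dog IV arm n = 2). Iv and oral dosing with plasma concentration–time profiles yielding Cmax, tmax, AUC0–t, CL, Vss, t1/2 and F.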

[2] = system: Rattus norvegicus; assay: Anti-hypertrophic cardiomyopathy in po dosed Sprague-Dawley rat assessed as reduction in fractional shortening measured upto 24 hrs by echocardiography; format: functional, organism-based
Method in brief: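 Normal Sprague–Dawley rats were given single oral doses of 0.5–4 mg/kg. Left ventricular dimensions and fractional shortening were measured by echocardiography at selected time points over 24 h, relative to vehicle treatment.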

[3] = target: T1, Cytochrome P450 2C8 (Homo sapiens, UniProt P10632); assay: Inhibition of CYP2C8 in human liver microsomes assessed as paclitaxel 6a-hydroxylation reaction incubated for 30 mins in presence of NADP by LC-MS/MS analysis; format: ADME
T1 sequence (P10632 whole entry): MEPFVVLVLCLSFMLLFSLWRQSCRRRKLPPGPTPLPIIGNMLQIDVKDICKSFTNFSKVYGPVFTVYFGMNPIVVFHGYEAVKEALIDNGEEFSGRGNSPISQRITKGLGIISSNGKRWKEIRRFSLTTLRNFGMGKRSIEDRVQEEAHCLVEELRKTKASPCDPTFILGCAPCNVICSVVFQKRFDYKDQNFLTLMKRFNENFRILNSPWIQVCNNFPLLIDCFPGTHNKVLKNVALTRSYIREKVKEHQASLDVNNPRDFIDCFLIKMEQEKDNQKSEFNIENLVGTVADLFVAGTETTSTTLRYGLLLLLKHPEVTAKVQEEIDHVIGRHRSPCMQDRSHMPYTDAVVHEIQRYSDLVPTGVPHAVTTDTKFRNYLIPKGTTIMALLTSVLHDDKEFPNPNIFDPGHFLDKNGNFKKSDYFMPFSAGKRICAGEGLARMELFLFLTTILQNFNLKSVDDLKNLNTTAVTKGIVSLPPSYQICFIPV

[4] = Plasma protein binding in Beagle dog assessed as unbound fraction; format: ADME, Canis lupus familiaris
[5] = target: T2, Cytochrome P450 3A4 (Homo sapiens, UniProt P08684); assay: Inhibition of CYP3A4 in human liver microsomes assessed as testosterone 6-beta-hydroxylation reaction incubated for 30 mins in presence of NADP by LC-MS/MS analysis; format: ADME
Target sequence in this assay (P08684 whole entry): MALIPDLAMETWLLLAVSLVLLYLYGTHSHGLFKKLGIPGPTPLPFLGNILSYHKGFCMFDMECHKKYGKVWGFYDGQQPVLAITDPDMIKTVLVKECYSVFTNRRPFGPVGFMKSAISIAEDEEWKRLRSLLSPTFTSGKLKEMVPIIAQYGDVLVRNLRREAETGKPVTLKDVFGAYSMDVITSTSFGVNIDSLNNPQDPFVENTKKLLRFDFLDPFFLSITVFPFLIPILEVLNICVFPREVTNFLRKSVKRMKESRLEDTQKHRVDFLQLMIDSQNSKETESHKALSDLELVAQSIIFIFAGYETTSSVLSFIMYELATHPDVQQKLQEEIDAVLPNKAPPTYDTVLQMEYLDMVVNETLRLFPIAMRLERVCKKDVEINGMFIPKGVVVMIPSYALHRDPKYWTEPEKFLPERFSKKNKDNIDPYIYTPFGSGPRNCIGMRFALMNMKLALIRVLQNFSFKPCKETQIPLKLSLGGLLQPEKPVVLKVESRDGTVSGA

[6] = Plasma protein binding in Sprague-Dawley rat assessed as unbound fraction; format: ADME
[7] = Bioavailability in Sprague-Dawley rat at 1 mg/kg, po or 1 mg/kg, iv; format: ADME, organism-based; conditions: in vivo
Method in brief: (§2)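 Rat PK with iv and po administration at 1 mg/kg. Clearance and half-life came from the iv arm, and bioavailability from the iv/po comparison.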

[8] = target: T2, Cytochrome P450 3A4; assay: Inhibition of CYP3A4 in human liver microsomes incubated for 30 mins in presence of NADP by LC-MS/MS analysis
Target sequence in this assay (P08684 whole entry, looked up): as the sequence (P08684 whole entry) above

[9] = Clearance in cynomolgus monkey at 1 mg/kg, iv; format: ADME, organism-based, Macaca fascicularis; conditions: in vivo; method in brief: as §1
[10] = Oral bioavailability in Sprague-Dawley rat at 3 mg/kg; format: ADME, organism-based; conditions: in vivo
Method in brief: (§3)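 Single iv or oral doses in male animals, 3 per group except dog iv (2 animals). Plasma concentration–time profiles gave Cmax, tmax, AUC0–t, clearance, steady-state volume of distribution, half-life and bioavailability.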

[11] = Half life in human; format: ADME
[12] = Oral bioavailability in cynomolgus monkey at 1 mg/kg; format: ADME, organism-based, Macaca fascicularis; conditions: in vivo; method in brief: as §3
[13] = Volume of distribution at steady state in Sprague-Dawley rat at 1 mg/kg, iv; format: ADME, organism-based; conditions: in vivo, read-out: Vdss; method in brief: as §3
[14] = Inhibition of full-length myosin ATPase activity in bovine cardiac myofibrils; format: subcellular, Bos taurus, Heart
Method in brief: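 Bovine cardiac myofibril ATPase assay run at a calcium level giving 75% of maximal activity.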

[15] = Clearance in Sprague-Dawley rat at 1 mg/kg, iv; format: ADME, organism-based; conditions: in vivo; method in brief: as §2
[16] = Solubility of the compound at pH 6.8 by shake flask method; format: physicochemical; conditions: buffer
Method in brief: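 Shake-flask solubility at pH 6.8; solid form not characterized.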

[17] = Volume of distribution at steady state in Beagle dog at 1 mg/kg, iv; format: ADME, organism-based, Canis lupus familiaris; conditions: in vivo; method in brief: as §3
[18] = target: Cytochrome P450 2D6 (Homo sapiens, UniProt P10635); assay: Inhibition of CYP2D6 in human liver microsomes assessed as bufuralol 1'-hydroxylation reaction incubated for 30 mins in presence of NADP by LC-MS/MS analysis; format: ADME
[19] = Ratio of IC50 to IC10 for anti-hypertrophic cardiomyopathy in po dosed Sprague-Dawley rat assessed as reduction in fractional shortening measured upto 24 hrs by echocardiography; format: functional; conditions: time hrs <=24
Method in brief: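 Sprague–Dawley rats received single oral doses from 0.5 to 4 mg/kg. LV dimensions and fractional shortening were read by echocardiography at set times over 24 h, with blood drawn at each reading for compound level. Concentrations giving 50% and 10% FS reduction were derived, and their IC50/IC10 ratio was calculated.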

[20] = Half life in Sprague-Dawley rat at 3 mg/kg, po; format: ADME, organism-based; conditions: in vivo
[21] = Tmax in mouse at 1 mg/kg, po; format: ADME, organism-based; conditions: in vivo; method in brief: as §3
[22] = target: Cytochrome P450 2C19 (Homo sapiens, UniProt P33261); assay: Inhibition of CYP2C19 in human liver microsomes assessed as mephenytoin 4-hydroxylation reaction incubated for 30 mins in presence of NADP by LC-MS/MS analysis; format: ADME
[23] = Clearance in mouse at 0.5 mg/kg, iv; format: ADME, organism-based; conditions: in vivo; method in brief: as §1
[24] = Cmax in Beagle dog at 1 mg/kg, po; format: ADME, organism-based, Canis lupus familiaris; parameters: route oral, dose 1 mg/kg; conditions: in vivo; method in brief: as §1
[25] = Metabolic stability in rat liver microsomes assessed as intrinsic clearance measured upto 90mins by HPLC/MS/MS analysis; format: ADME, Microsome; conditions: read-out: CLH
[26] = Tmax in cynomolgus monkey at 1 mg/kg, po; format: ADME, organism-based, Macaca fascicularis; conditions: in vivo; method in brief: as §3
[27] = Half life in cynomolgus monkey at 1 mg/kg, po; format: ADME, organism-based, Macaca fascicularis; conditions: in vivo; method in brief: as §1
[28] = Clearance in Sprague-Dawley rat at 0.5 mg/kg; format: ADME, organism-based; conditions: in vivo
[29] = Half life in Sprague-Dawley rat at 8 mg/kg, po; format: ADME, organism-based; conditions: in vivo; method in brief: as §1
[30] = Half life in Beagle dog at 1 mg/kg, iv; format: ADME, organism-based, Canis lupus familiaris; conditions: in vivo; method in brief: as §1
[31] = Plasma protein binding in human assessed as unbound fraction; format: ADME, cell-free
[32] = Half life in mouse at 0.5 mg/kg, iv; format: ADME, organism-based; conditions: in vivo; method in brief: as §1
[33] = Half life in cynomolgus monkey at 1 mg/kg, iv; format: ADME, organism-based, Macaca fascicularis; conditions: in vivo; method in brief: as §1

Cytochrome P450 2C19, sequence (P33261 whole entry): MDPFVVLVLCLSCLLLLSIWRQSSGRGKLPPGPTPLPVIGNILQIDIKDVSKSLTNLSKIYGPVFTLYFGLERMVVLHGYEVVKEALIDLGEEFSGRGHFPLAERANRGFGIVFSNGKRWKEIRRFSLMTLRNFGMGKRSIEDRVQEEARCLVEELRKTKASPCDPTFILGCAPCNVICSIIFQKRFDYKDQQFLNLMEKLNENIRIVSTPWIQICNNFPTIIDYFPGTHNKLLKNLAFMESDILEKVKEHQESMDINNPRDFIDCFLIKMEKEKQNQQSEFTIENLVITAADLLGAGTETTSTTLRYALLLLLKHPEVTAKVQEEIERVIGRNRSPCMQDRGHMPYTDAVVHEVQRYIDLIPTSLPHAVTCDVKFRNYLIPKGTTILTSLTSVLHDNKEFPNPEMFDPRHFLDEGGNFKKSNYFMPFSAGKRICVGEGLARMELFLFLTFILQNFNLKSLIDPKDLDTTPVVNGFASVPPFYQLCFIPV
Cytochrome P450 2D6, sequence (P10635 whole entry): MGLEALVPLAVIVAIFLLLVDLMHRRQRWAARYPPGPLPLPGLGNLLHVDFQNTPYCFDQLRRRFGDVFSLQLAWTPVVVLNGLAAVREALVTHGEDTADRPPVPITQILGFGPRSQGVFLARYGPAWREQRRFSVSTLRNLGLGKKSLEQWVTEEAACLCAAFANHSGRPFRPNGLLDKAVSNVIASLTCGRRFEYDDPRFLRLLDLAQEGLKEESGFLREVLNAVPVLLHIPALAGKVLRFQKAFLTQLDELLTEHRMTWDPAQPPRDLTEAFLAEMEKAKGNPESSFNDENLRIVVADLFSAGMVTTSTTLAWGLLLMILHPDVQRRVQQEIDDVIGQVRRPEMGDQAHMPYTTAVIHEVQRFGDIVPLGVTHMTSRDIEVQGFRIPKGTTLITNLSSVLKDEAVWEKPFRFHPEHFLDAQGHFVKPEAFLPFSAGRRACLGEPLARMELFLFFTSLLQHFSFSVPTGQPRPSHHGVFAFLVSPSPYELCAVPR

CCc1nc(-c2ccc3c(c2)CC[C@H]3NC(=O)c2cnn(C)c2)no1 [AFICAMTEN]
half-life [1]: 2.6 h
IC10 ([2]; Rattus norvegicus, Sprague-Dawley, 24 h): 0.8 µM
IC50 ([2]; time hrs <=24): 7.9 µM
IC50 [3]: > 100 µM
fraction unbound [4]: 0.251
IC50 [5]: > 100 µM
fraction unbound [6]: 0.018
bioavailability [7]: 55%
IC50 [8]: > 100 µM
clearance [9]: 11.2 mL/min/kg
bioavailability [10]: 58%
half-life [11]: 67.2 h
bioavailability [12]: 41%
Vd [13]: 0.53 L/kg
IC50 [14]: 1.4 µM
clearance [15]: 2.1 mL/min/kg
solubility thermodynamic [16]: 97 µM (≈ 32.7 µg/mL)
Vd [17]: 10.5 L/kg
IC50 [18]: > 100 µM
Ratio [19]: 9.9
half-life [20]: 3.5 h
Tmax [21]: 0.25 h
IC50 [22]: > 100 µM
clearance [23]: 8.8 mL/min/kg
Cmax [24]: 245 ng/mL
CLint scaled [25]: < 21 mL/min/kg
Tmax [26]: 1.17 h
half-life [27]: 12.1 h
clearance [28]: 2 mL/min/kg
half-life [29]: 3.3 h
half-life [30]: 33.8 h
fraction unbound [31]: 0.095
half-life [32]: 4.5 h
half-life [33]: 8.1 h
